Test results reported in ChEMBL document CHEMBL4033716, “The impact of the halogen bonding on D2 and 5-HT1A/5-HT7 receptor activity of azinesulfonamides of 4-[(2-ethyl)piperidinyl-1-yl]phenylpiperazines with antipsychotic and antidepressant properties” (Bioorg Med Chem, 2017).
Active and inactive are the calls of the source. The calls are words filed in the database; no cut-off is given here.

Experiments:
D(2) dopamine receptor [1] = target: T1, D(2) dopamine receptor (Homo sapiens, UniProt P14416); experiment: Displacement of [3H]-Raclopride from human dopamine D2L receptor expressed in HEK293 cell membranes after 1 hr by microbeta liquid scintillation counting analysis
T1 sequence (P14416 whole entry): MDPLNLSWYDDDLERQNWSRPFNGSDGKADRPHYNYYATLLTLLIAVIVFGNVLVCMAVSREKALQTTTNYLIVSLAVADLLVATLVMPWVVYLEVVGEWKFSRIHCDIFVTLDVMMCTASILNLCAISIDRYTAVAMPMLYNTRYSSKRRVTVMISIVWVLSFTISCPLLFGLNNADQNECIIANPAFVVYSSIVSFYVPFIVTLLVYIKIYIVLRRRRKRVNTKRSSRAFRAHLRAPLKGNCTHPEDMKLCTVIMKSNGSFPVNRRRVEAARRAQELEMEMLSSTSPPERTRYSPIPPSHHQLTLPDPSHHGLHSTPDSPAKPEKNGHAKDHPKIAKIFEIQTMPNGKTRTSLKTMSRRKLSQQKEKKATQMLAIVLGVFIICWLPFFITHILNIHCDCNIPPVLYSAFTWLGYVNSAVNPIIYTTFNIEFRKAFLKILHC
Summary of the method: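 HEK293 membranes expressing human D2L. Incubated 1 h at 37°C, rapid filtration. 1 µM (+)butaclamol defined nonspecific binding. Triplicates at 7–8 concentrations, 10⁻¹¹–10⁻⁴ M. Ki via Cheng-Prusoff, ≥3 experiments.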

[2] = target: T2, 5-hydroxytryptamine receptor 1A (Homo sapiens, UniProt P08908); experiment: Displacement of [3H]-8-OH-DPAT from human 5-HT1A receptor expressed in HEK293 cell membranes after 1 hr by microbeta liquid scintillation counting analysis
T2 sequence (P08908 whole entry): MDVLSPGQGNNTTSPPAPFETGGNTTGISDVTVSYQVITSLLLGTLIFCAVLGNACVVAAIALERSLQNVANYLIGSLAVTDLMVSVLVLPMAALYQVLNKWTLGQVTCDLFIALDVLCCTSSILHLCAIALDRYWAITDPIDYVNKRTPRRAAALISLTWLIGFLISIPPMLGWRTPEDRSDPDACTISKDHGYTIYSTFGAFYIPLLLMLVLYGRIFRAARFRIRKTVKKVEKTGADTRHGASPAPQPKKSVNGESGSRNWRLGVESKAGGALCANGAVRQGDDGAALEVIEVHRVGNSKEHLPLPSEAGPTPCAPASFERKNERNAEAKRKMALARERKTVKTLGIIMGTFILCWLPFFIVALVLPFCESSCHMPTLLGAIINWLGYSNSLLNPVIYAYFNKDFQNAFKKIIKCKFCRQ
Summary of the method: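 HEK293 membranes with stably expressed human 5-HT1A, washed by two 35 000 g spins. Buffer 50 mM Tris-HCl, 0.1 mM EDTA, 4 mM MgCl₂, 10 μM pargyline, 0.1% ascorbate. Incubated 1 h at room temperature, then rapid filtration. 10 µM 5-HT defined nonspecific binding. Tested in triplicate over 10⁻¹¹–10⁻⁴ M (7–8 concentrations). Ki via Cheng-Prusoff, mean of ≥3 experiments.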

[3] = target: 5-hydroxytryptamine receptor 6 (Homo sapiens, UniProt P50406); experiment: Displacement of [3H]-LSD from human 5-HT6 receptor expressed in HEK293 cell membranes after 1 hr by microbeta liquid scintillation counting analysis
Sequence of 5-hydroxytryptamine receptor 6 (P50406 whole entry): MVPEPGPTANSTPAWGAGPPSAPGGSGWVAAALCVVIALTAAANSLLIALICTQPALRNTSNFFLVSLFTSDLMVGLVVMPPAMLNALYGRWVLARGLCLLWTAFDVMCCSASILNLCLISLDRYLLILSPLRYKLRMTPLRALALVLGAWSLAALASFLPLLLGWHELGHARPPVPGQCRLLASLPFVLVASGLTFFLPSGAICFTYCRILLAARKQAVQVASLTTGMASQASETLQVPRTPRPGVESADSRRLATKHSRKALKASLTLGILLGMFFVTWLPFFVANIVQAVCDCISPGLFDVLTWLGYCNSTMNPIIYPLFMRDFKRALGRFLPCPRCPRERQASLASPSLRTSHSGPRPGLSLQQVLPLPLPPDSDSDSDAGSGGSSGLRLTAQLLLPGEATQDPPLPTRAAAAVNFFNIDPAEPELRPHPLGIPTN
Summary of the method: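 Human 5-HT6 stably expressed in HEK293; cell membranes washed by two 35 000 g spins. Buffer 50 mM Tris-HCl, 0.5 mM EDTA, 4 mM MgCl₂. Incubated 1 h at 37°C, filtered. Nonspecific binding with 10 µM methiothepine. 7–8 concentrations (10⁻¹¹–10⁻⁴ M) in triplicate. Ki by Cheng-Prusoff, ≥3 experiments.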

[4] = target: 5-hydroxytryptamine receptor 2A (Homo sapiens, UniProt P28223); experiment: Displacement of [3H]-Ketanserin from human 5-HT2A receptor expressed in HEK293 cell membranes after 1 hr by microbeta liquid scintillation counting analysis
Sequence of 5-hydroxytryptamine receptor 2A (P28223 whole entry): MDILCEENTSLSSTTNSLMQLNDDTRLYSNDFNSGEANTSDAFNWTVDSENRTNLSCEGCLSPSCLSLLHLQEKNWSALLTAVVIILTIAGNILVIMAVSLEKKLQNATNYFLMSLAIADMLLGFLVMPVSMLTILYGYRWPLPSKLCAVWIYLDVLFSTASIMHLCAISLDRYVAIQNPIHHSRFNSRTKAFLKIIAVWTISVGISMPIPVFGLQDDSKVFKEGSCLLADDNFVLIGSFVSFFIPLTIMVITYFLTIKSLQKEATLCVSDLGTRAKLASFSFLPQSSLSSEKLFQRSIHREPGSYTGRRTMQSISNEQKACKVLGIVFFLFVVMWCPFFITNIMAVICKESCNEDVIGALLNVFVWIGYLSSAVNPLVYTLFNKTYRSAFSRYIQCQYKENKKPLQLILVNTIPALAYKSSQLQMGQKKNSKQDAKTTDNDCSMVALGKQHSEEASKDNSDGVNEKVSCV
Summary of the method: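 Competition binding on membranes from HEK293 cells stably expressing human 5-HT2A, prepared by homogenization and two 35 000 g centrifugations. Incubated 1 h at 37°C, then filtered and counted. Triplicate points at 7–8 concentrations, 10⁻¹¹–10⁻⁴ M. Ki from Cheng-Prusoff, ≥3 separate experiments.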

[5] = target: T3, 5-hydroxytryptamine receptor 7 (Homo sapiens, UniProt P34969); experiment: Displacement of [3H]-5-CT from human 5-HT7 receptor expressed in HEK293 cell membranes after 1 hr by microbeta liquid scintillation counting analysis
T3 sequence (P34969 whole entry): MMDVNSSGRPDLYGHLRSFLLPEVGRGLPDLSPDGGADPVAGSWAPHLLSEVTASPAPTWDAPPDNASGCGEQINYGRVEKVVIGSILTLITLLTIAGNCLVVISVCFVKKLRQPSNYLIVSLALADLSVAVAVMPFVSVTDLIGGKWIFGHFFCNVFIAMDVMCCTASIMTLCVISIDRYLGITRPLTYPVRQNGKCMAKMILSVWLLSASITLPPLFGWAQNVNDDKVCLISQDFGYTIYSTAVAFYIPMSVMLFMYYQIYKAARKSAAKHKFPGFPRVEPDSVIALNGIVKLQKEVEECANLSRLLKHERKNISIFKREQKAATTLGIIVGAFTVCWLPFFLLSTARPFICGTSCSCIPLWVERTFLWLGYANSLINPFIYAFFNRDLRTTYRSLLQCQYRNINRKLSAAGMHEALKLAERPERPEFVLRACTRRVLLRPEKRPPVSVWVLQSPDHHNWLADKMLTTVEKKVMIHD
Summary of the method: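 Membranes from HEK293 pellets stably expressing human 5-HT7b, homogenized and centrifuged twice at 35 000 g (4°C) with 15 min 37°C incubation between. Buffer 50 mM Tris-HCl, 4 mM MgCl₂, 10 μM pargyline, 0.1% ascorbate. Incubated 1 h at 37°C, then filtered. Nonspecific binding defined with 10 µM 5-HT. Triplicates at 7–8 concentrations (10⁻¹¹–10⁻⁴ M). Ki by Cheng-Prusoff, ≥3 experiments.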

Mus musculus [6] = experiment: Antidepressant-like activity in Swiss albino mouse assessed as decrease in immobility time at 1.25 mg/kg, ip measured last 4 mins of 6 mins test by forced swim test relative to control; format: functional; design: scale not given: the % may be the effect or the level left
Summary of the method: (§1)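 Male Swiss albino mice (22–26 g), used once, observer blind. Drugs dissolved in distilled water, given i.p. at 10 ml/kg: test compounds 60 min, citalopram 30 min before testing; controls got vehicle. Mice placed 6 min in a cylinder with 10 cm water at 23–25°C; immobility scored over the last 4 min. 7–12 mice/group; one-way ANOVA then Bonferroni.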

D(2) dopamine receptor [7] = target: T1, D(2) dopamine receptor; experiment: Antagonist activity at human dopamine D2 receptor expressed in HEK293 cells at 1 uM assessed as inhibition of dopamine-induced cAMP production; format: functional, cell-based
Summary of the method: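 Cellular cAMP antagonist assay run by a contract lab on HEK293 cells stably expressing human D2 receptor. Compound tested at 10⁻⁶ M. Result given as % inhibition of the control agonist response to dopamine 30 nM.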

Mus musculus [8] = experiment: Antipsychotic activity in CD-1 mouse assessed as inhibition of MK-801-induced hyperlocomotor activity at 30 mg/kg, ip pretreated with MK-801 for 15 mins followed by compound administration for 60 mins; format: functional, organism-based
Summary of the method: (§2)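 Male CD-1 mice, tested in the light phase, observer blind. Test compounds i.p. 60 min and MK-801 i.p. 15 min before testing, in distilled water at 10 ml/kg; vehicle controls. After 30 min cage habituation, ambulation recorded by activity monitor for 1 h in 5-min bins. 8–10 animals/group; mean ± SEM, one-way ANOVA with Bonferroni test.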

Mus musculus [9] = experiment: Antidepressant-like activity in Swiss albino mouse assessed as decrease in immobility time at 2.5 mg/kg, ip measured last 4 mins of 6 mins test by forced swim test relative to control; format: functional; design: scale not given: the % may be the effect or the level left; summary of the method: as §1
[10] = target: T3, 5-hydroxytryptamine receptor 7; experiment: Antagonist activity at human 5-HT7 receptor expressed in CHOK1 cells assessed as inhibition of serotonin-induced cAMP production at 1 uM after 30 mins by HTRF assay; format: functional, cell-based
Summary of the method: (§3)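 Cellular cAMP functional antagonist assay run by a contract lab. Human 5-HT7 receptor was stably expressed in CHO cells, and human 5-HT1A in HEK293 cells. Read-out was % inhibition of the control agonist response.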

[11] = target: T4, 5-hydroxytryptamine receptor 1A (Homo sapiens) (UniProt P08908); experiment: Antagonist activity at human 5-HT1A receptor expressed in HEK293 cells assessed as inhibition of 8-OH-DPAT-induced cAMP production at 1 uM by fluorescence assay; format: functional, cell-based; summary of the method: as §3
T4 sequence (whole entry): T2 sequence (P08908 whole entry)

Mus musculus [12] = experiment: Antidepressant-like activity in Swiss albino mouse assessed as decrease in immobility time administered ip for 30 mins measured last 4 mins of 6 mins test by forced swim test relative to control; format: functional; conditions: read-out: MED; summary of the method: as §1
Mus musculus [13] = experiment: Antipsychotic activity in CD-1 mouse assessed as inhibition of MK-801-induced hyperlocomotor activity administered ip pretreated with MK-801 for 15 mins followed by compound treatment for 60 mins; format: functional; conditions: CD-1, ip, read-out: MED; summary of the method: as §2
Mus musculus [14] = experiment: Antipsychotic activity in CD-1 mouse assessed as inhibition of MK-801-induced hyperlocomotor activity at 10 to 20 mg/kg, ip pretreated with MK-801 for 15 mins followed by compound administration for 60 mins; format: functional, organism-based; summary of the method: as §2
Mus musculus [15] = experiment: Antidepressant-like activity in Swiss albino mouse assessed as decrease in immobility time at 0.625 mg/kg measured last 4 mins of 6 mins test by forced swim test relative to control; format: functional; design: scale not given: the % may be the effect or the level left; summary of the method: as §1
Mus musculus [16] = experiment: Antidepressant-like activity in Swiss albino mouse assessed as decrease in immobility time at 1.25 mg/kg, ip for 30 mins measured last 4 mins of 6 mins test by forced swim test relative to control; format: functional; design: scale not given: the % may be the effect or the level left; summary of the method: as §1
Mus musculus [17] = experiment: Antipsychotic activity in CD-1 mouse assessed as inhibition of MK-801-induced hyperlocomotor activity at 2.5 to 30 mg/kg, ip pretreated with MK-801 for 15 mins followed by compound administration for 60 mins; format: functional, organism-based; summary of the method: as §2
Mus musculus [18] = experiment: Antipsychotic activity in CD-1 mouse assessed as inhibition of MK-801-induced hyperlocomotor activity at 5 to 20 mg/kg, ip pretreated with MK-801 for 15 mins followed by compound administration for 60 mins; format: functional, organism-based; summary of the method: as §2
Mus musculus [19] = experiment: Antipsychotic activity in CD-1 mouse assessed as inhibition of dizocilpine-induced hyperlocomotor activity at 0.5 mg/kg, ip pretreated with dizocilpine for 15 mins followed by compound administration for 60 mins; format: functional, organism-based; summary of the method: as §2

Row | Ki (D(2) dopamine receptor [1]) | Ki [2] | Ki [3] | Ki [4] | Ki [5] | Compound | further results
1 | 121 nM | 257 nM | 791 nM | 336 nM | 52 nM | O=S(=O)(c1cccc2ncccc12)N1CCC(CCN2CCN(c3ccc(Cl)c(Cl)c3)CC2)CC1 | –
2 | 418 nM | 975 nM | 1860 nM | 156 nM | 14 nM | O=S(=O)(c1cncc2ccccc12)N1CCC(CCN2CCN(c3ccc(F)cc3)CC2)CC1 | –
3 | 1220 nM | 543 nM | 2410 nM | 410 nM | 174 nM | O=S(=O)(c1cncc2ccccc12)N1CCC(CCN2CCN(c3ccccc3)CC2)CC1 | –
4 | 37 nM | 32 nM | 1190 nM | 157 nM | 18 nM | O=S(=O)(c1cncc2ccccc12)N1CCC(CCN2CCN(c3cccc(Cl)c3)CC2)CC1 | Activity (Mus musculus [6]): 36%; inhibition (D(2) dopamine receptor [7]): 85%; inhibition (Mus musculus [8]): Active; Activity (Mus musculus [9]): 32%; inhibition [10]: 73%; inhibition [11]: 69%
5 | 149 nM | 40 nM | 640 nM | 530 nM | 56 nM | O=S(=O)(c1cccc2ncccc12)N1CCC(CCN2CCN(c3cccc(C(F)(F)F)c3)CC2)CC1 | –
6 | 1240 nM | 749 nM | 6710 nM | 646 nM | 209 nM | O=S(=O)(c1cccc2ncccc12)N1CCC(CCN2CCN(c3ccccc3)CC2)CC1 | –
7 | 148 nM | 30 nM | 1020 nM | 161 nM | 52 nM | O=S(=O)(c1cncc2ccccc12)N1CCC(CCN2CCN(c3cccc(C(F)(F)F)c3)CC2)CC1 | –
8 | 145 nM | 324 nM | 1040 nM | 179 nM | 36 nM | O=S(=O)(c1cncc2ccccc12)N1CCC(CCN2CCN(c3ccc(Cl)c(Cl)c3)CC2)CC1 | –
9 | 141 nM | 740 nM | 1020 nM | 152 nM | 37 nM | O=S(=O)(c1cccc2ncccc12)N1CCC(CCN2CCN(c3ccc(Cl)cc3)CC2)CC1 | –

Continued, compound first:

Row | Compound | Ki (D(2) dopamine receptor [1]) | Ki [2] | Ki [3] | Ki [4] | Ki [5] | further results
10 | O=S(=O)(c1cccc2ncccc12)N1CCC(CCN2CCN(c3cccc(Cl)c3)CC2)CC1 | 76 nM | 54 nM | 445 nM | 197 nM | 37 nM | –
11 | O=S(=O)(c1cccc2ncccc12)N1CCC(CCN2CCN(c3ccc(F)cc3)CC2)CC1 | 223 nM | 759 nM | 1460 nM | 139 nM | 29 nM | –
12 | O=S(=O)(c1cccc2ncccc12)N1CCC(CCN2CCN(c3cccc(F)c3)CC2)CC1 | 1820 nM | 609 nM | 8280 nM | 665 nM | 165 nM | –
13 | O=S(=O)(c1cccc2ncccc12)N1CCC(CCN2CCN(c3cccc(Cl)c3Cl)CC2)CC1 | 36 nM | 45 nM | 401 nM | 286 nM | 55 nM | minimal effective dose (Mus musculus [12]; in the assay text read “for 60 mins” for “for 30 mins”): 0.625 mg/kg; minimal effective dose (Mus musculus [13]): 10 mg/kg; inhibition (D(2) dopamine receptor [7]): 88%; inhibition (Mus musculus [14]): Active; inhibition [10]: 69%; Activity (Mus musculus [15]): 23%; inhibition [11]: 63%
14 | CN(C)CCCC1(c2ccc(F)cc2)OCc2cc(C#N)ccc21 (configuration not stated) [CITALOPRAM] | – | – | – | – | – | Activity (Mus musculus [16]): 28%
15 | O=S(=O)(c1cncc2ccccc12)N1CCC(CCN2CCN(c3ccc(Cl)cc3)CC2)CC1 | – | – | – | – | – | minimal effective dose (Mus musculus [12]): 30 mg/kg; minimal effective dose (Mus musculus [13]): 5 mg/kg; inhibition (Mus musculus [17]): Active
16 | O=S(=O)(c1cncc2ccccc12)N1CCC(CCN2CCN(c3cccc(Cl)c3Cl)CC2)CC1 | 30 nM | 29 nM | 309 nM | 371 nM | 39 nM | inhibition (Mus musculus [18]): inactive; inhibition (D(2) dopamine receptor [7]): 79%; inhibition [10]: 75%; inhibition [11]: 64%
17 | O=S(=O)(c1cncc2ccccc12)N1CCC(CCN2CCN(c3cccc(F)c3)CC2)CC1 | 1010 nM | 370 nM | 3800 nM | 691 nM | 142 nM | –
18 | O=C1CCc2ccc(OCCCCN3CCN(c4cccc(Cl)c4Cl)CC3)cc2N1 | – | – | – | – | – | inhibition (Mus musculus [19]): Active
